Calls of active or inactive are those of the source. The rule behind the calls is not given here.
Key:
Homo sapiens = species on record: Homo sapiens; assay: Selectivity ratio of IC50 for human HDAC1 to IC50 for human HDAC6
Method in brief: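 HDAC1 and HDAC6 IC50s are each the mean of two experiments.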

[1] = biological target: T1, Protein deacetylase HDAC6 (Homo sapiens, UniProt Q9UBN7); assay: Inhibition of human HDAC6 using RHKKAc as substrate by fluorescence assay
T1 sequence (Q9UBN7 whole entry): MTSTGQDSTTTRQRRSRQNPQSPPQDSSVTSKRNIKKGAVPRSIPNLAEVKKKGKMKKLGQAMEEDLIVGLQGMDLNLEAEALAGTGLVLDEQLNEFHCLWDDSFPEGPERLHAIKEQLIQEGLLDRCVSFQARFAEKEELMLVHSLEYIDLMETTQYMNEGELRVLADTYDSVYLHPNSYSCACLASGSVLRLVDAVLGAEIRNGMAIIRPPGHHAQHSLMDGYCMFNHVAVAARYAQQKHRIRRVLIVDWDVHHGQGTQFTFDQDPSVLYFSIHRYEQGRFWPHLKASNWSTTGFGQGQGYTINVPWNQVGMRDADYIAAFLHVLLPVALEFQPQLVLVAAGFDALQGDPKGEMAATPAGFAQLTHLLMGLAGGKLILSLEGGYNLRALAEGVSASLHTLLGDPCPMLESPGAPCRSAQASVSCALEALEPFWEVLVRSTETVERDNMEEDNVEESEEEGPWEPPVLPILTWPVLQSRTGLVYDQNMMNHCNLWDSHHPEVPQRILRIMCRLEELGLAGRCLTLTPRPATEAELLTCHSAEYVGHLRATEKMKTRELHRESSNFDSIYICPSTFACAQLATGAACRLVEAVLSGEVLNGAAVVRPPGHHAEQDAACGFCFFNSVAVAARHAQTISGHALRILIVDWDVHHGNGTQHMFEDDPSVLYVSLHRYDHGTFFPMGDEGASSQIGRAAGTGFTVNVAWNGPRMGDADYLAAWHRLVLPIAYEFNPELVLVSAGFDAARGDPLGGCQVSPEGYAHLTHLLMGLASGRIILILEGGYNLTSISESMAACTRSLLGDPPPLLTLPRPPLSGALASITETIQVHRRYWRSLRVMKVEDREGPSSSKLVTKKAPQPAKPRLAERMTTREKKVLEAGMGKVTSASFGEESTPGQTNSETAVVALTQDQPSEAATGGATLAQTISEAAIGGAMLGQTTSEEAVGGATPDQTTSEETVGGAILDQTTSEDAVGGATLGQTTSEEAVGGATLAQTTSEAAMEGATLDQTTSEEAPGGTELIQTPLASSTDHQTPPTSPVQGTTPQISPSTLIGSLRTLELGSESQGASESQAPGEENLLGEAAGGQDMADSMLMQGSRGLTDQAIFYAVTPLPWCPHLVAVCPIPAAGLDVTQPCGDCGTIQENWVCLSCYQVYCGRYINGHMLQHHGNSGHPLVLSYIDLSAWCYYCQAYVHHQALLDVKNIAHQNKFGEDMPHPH

Histone deacetylase 1 [2] = biological target: T2, Histone deacetylase 1 (Homo sapiens, UniProt Q13547); assay: Inhibition of human HDAC1 using RHKKAc as substrate by fluorescence assay
[3] = Half life in human liver microsomes in presence of NADPH; assay type: ADME, microsome
Method in brief: (§1)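 Incubated in pooled liver microsomes (human or mouse as per line) with NADPH cofactor; all tests run in duplicate.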

[4] = Metabolic stability in mouse liver microsomes assessed as parent compound remaining at 60 mins in presence of NADPH; assay type: ADME, microsome; conditions: read-out: Stability; method in brief: as §1
[5] = Metabolic stability in human liver microsomes assessed as parent compound remaining at 60 mins in presence of NADPH; assay type: ADME, microsome; conditions: read-out: Stability; method in brief: as §1
[6] = Half life in mouse liver microsomes in presence of NADPH; assay type: ADME, microsome; method in brief: as §1
[7] = biological target: T3, Protein deacetylase HDAC6 (Homo sapiens) (UniProt Q9UBN7); assay: Inhibition of HDAC6 in HEK293 cells assessed as induction of tubulin acetylation after 24 hrs by Western blot method; assay type: cell-based
T3 sequence (whole entry): T1 sequence (Q9UBN7 whole entry)
Method in brief: (§2)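 HEK293 cells are treated with compound, and acetylated tubulin and histone H3 are detected by Western blot with GAPDH as loading control. Each blot carries a tubastatin 10 µM positive control and a DMSO or medium negative control.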

Liver [8] = assay: Prodrug conversion in human liver microsomes assessed as N-[5-(5,6-Dichloro-1H-indol-1-yl)pentyl]-2-mercaptoacetamide formation measured over 60 mins; assay type: ADME, microsome
Method in brief: (§3)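 Disulfide prodrug incubated with pooled human or mouse liver microsomes, with the released free mercaptoacetamide measured over time. Percent released is taken as the measured thiol concentration divided by twice the initial prodrug concentration.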

Liver [9] = assay: Prodrug conversion in mouse liver microsomes assessed as N-[5-(5,6-Dichloro-1H-indol-1-yl)pentyl]-2-mercaptoacetamide formation measured over 60 mins; assay type: ADME, microsome; method in brief: as §3
Mus musculus = assay: In vivo inhibition of HDAC6 in C57Bl/6J mouse assessed as increase in tubulin acetylation in cerebral cortex at 20 mg/kg, ip first dose administered in evening followed by second dose in next day morning measured 6 hrs post last dose by Western blot method relative to vehicle-treated control; assay type: functional; parameters: scale not given: the % may be the effect or the level left
Method in brief: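 Mice (n=3) are dosed 20 mg/kg IP at 18:00, then dosed again at 20 mg/kg at 10:00 the next morning, and killed 6 h later. Cortex is taken for Western blot of acetyl-tubulin with GAPDH as loading control. Densitometric acetyl-tubulin/GAPDH ratio is expressed as % of vehicle-treated mice; significance is set at p<0.05.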

Liver [10] = assay: Prodrug conversion in mouse liver microsomes assessed as N-[4-[(5,7-Dichloroquinolin-8-yl)amino]butyl]-2-mercaptoacetamide formation measured over 60 mins; assay type: ADME, microsome; conditions: 1 h; method in brief: as §3
Histone deacetylase 1 [11] = biological target: T2, Histone deacetylase 1; assay: Inhibition of HDAC1 in HEK293 cells assessed as increase in histone H3 acetylation at 5 uM after 24 hrs by Western blot method; assay type: cell-based; method in brief: as §2
Liver [12] = assay: Prodrug conversion in human liver microsomes assessed as N-[4-[(5,7-Dichloroquinolin-8-yl)amino]butyl]-2-mercaptoacetamide formation measured over 60 mins; assay type: ADME, microsome; conditions: 1 h; method in brief: as §3

T2 sequence (Q13547 whole entry): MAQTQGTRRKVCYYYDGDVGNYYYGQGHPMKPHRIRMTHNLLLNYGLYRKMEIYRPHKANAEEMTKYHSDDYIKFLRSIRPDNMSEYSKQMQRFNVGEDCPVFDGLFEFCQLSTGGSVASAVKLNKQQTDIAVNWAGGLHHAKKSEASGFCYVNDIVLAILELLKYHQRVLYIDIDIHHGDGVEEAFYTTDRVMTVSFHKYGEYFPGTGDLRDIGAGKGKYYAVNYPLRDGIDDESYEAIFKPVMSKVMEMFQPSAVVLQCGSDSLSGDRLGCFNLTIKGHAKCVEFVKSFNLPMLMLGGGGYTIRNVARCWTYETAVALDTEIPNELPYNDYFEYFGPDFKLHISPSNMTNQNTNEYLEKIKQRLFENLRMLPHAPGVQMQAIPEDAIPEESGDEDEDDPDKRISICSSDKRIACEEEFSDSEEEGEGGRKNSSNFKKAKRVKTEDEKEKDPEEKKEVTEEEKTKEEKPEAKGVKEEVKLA

Ratio IC50 (Homo sapiens) | IC50 [1] [nM] | IC50 (Histone deacetylase 1 [2]) [nM] | half-life [3] [min] | remaining at 1 h [4] [%] | remaining at 1 h [5] [%] | half-life [6] [min] | inhibition [7] | Drug metabolism (Liver [8]) | Drug metabolism (Liver [9]) | Drug metabolism (Liver [10]) | inhibition (Histone deacetylase 1 [11]) | Drug metabolism (Liver [12]) | SMILES | Activity (Mus musculus) [%]
444 | 14.8 | 6570 | 42.5 | 39.6 | 32.1 | 51 | – | – | – | – | – | – | O=C(CS)NCCCCCNc1c(Cl)cc(Cl)c2cccnc12 | –
– | – | – | 49.5 | 18.2 | 40.5 | 24.8 | Dose-dependent effect | Metabolite_Detected | Metabolite_Detected | – | Active | – | O=C(CSSCC(=O)NCCCCCn1ccc2cc(Cl)c(Cl)cc21)NCCCCCn1ccc2cc(Cl)c(Cl)cc21 | 40
657 | 11.4 | 7490 | 35.2 | 29.5 | 25.3 | 41.3 | Dose-dependent effect | – | – | – | – | – | O=C(CS)NCCCCCn1ccc2cc(Cl)c(Cl)cc21 | –
– | 2.79 | 6880 | 32.2 | 61.7 | 22.3 | 91.2 | – | – | – | – | – | – | O=C(CS)NCCCCNc1c(Cl)cc(Cl)c2cccnc12 | –

Second part, the molecule before the results:

SMILES | Ratio IC50 (Homo sapiens) | IC50 [1] [nM] | IC50 (Histone deacetylase 1 [2]) [nM] | half-life [3] [min] | remaining at 1 h [4] [%] | remaining at 1 h [5] [%] | half-life [6] [min] | inhibition [7] | Drug metabolism (Liver [8]) | Drug metabolism (Liver [9]) | Drug metabolism (Liver [10]) | inhibition (Histone deacetylase 1 [11]) | Drug metabolism (Liver [12]) | Activity (Mus musculus) [%]
O=C(CS)NCCCCCCn1ccc2cc(Cl)c(Cl)cc21 | > 470 | 63.9 | > 30000 | – | – | – | – | – | – | – | – | – | – | –
CC(C)c1cn(CCCCCCNC(=O)CS)c2cc(Cl)c(Cl)cc12 | 18 | 1570 | 28700 | 48.8 | 44.3 | 33.3 | 70 | – | – | – | – | – | – | –
CC(C)C(=O)SCC(=O)NCCCCCn1ccc2cc(Cl)c(Cl)cc21 | – | – | – | < 1 | < 1 | < 1 | < 1 | Dose-dependent effect | Metabolite_Detected | Metabolite_Detected | – | – | – | –
O=C(CSSCC(=O)NCCCCNc1c(Cl)cc(Cl)c2cccnc12)NCCCCNc1c(Cl)cc(Cl)c2cccnc12 | – | – | – | 20.7 | 18.2 | 8.5 | 25.9 | Dose-dependent effect | – | – | Metabolite_Detected | Active | Metabolite_Detected | 30
O=C(CS)NCC(S)CCCn1ccc2cc(Cl)c(Cl)cc21 (stereo unspecified) | – | 534 | – | – | – | – | – | – | – | – | – | – | – | –
O=C(CS)NCCCCCCn1ccc2cc(F)c(Cl)cc21 | 450 | 65.1 | 29300 | – | – | – | – | – | – | – | – | – | – | –
O=C(CS)NCCCCCOc1c(Cl)cc(Cl)c2cccnc12 | > 901 | 33.3 | > 30000 | – | – | – | – | – | – | – | – | – | – | –
O=C(CS)NCCCCCCn1cc(Cl)c2cc(Cl)c(Cl)cc21 | > 124 | 241 | > 30000 | – | – | – | – | – | – | – | – | – | – | –
